In ChEMBL document CHEMBL1811902, “Thermodynamic and biological evaluation of a thrombin binding aptamer modified with several unlocked nucleic acid (UNA) monomers and a 2'-C-piperazino-UNA monomer” (Bioorg Med Chem, 2011):

Key:
[1] = Thermodynamic stability in pH 7.0 buffer containing 100 mM Kcl, 10 mM sodium cacodylate; format: physicochemical
Summary of the method: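 UV melting at 295 nm over 5–95 °C at 0.2 °C/min. Samples annealed 5 min at 80 °C, then slowly cooled. Nine strand concentrations spanning 10^-5–10^-6 M, set from absorbance above 80 °C. Heating and cooling profiles recorded. Thermodynamic parameters from non-linear fitting of melting curves with a unimolecular transition model.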

Plasma [2] = experiment: Anticoagulant activity in human plasma assessed as time required for clot formation at 0.33 mM at 37 degC; format: functional
Summary of the method: (§1)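 Pooled citrate plasma from four healthy donors. Thrombin reagent pre-incubated with aptamer at 0.33 mM for 5 min, then mixed with an equal volume of plasma. Clotting time (thrombin time, seconds) read at 37 °C on an automated coagulation analyser. Antithrombin effect taken as the extra clotting time over a water-added reference.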

Prothrombin = Prothrombin (Homo sapiens, UniProt P00734); experiment: Binding affinity to thrombin at 37 degC by isothermal titration calorimetry
Summary of the method: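 ITC at 37 °C. One 0.2 µL pre-injection, discarded, then 19 × 2 µL injections. Heat of dilution from aptamer-into-buffer injections subtracted.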

Plasma [3] = experiment: Anticoagulant activity in human plasma assessed as time required for clot formation in presence of compound minus time required for clot formation in absence of compound at 0.33 mM at 37 degC; format: functional; summary of the method: as §1

Tm [1]	Kd (Prothrombin)	SMILES	Time (Plasma [2])	Time (Plasma [3])
48.1 °C	300 nM	Cc1cn([C@H]2C[C@H](OP(N)(=O)OC[C@H]3O[C@@H](n4cnc5c(=O)[nH]c(N)nc54)C[C@@H]3OP(N)(=O)OC[C@H]3O[C@@H](n4cnc5c(=O)[nH]c(N)nc54)C[C@@H]3O)[C@@H](COP(N)(=O)OC[C@@H](COP(N)(=O)O[C@H]3C[C@H](n4cnc5c(=O)[nH]c(N)nc54)O[C@@H]3COP(N)(=O)O[C@H]3C[C@H](n4cnc5c(=O)[nH]c(N)nc54)O[C@@H]3COP(N)(=O)O[C@H]3C[C@H](n4cc(C)c(=O)[nH]c4=O)O[C@@H]3COP(N)(=O)O[C@H]3C[C@H](n4cnc5c(=O)[nH]c(N)nc54)O[C@@H]3COP(N)(=O)OC[C@@H](COP(N)(=O)O[C@H]3C[C@H](n4cnc5c(=O)[nH]c(N)nc54)O[C@@H]3COP(N)(=O)O[C@@H]3C[C@@H](COP(N)(=O)O[C@H]4C[C@H](n5cc(C)c(=O)[nH]c5=O)O[C@@H]4COP(N)(=O)O[C@H]4C[C@H](n5cc(C)c(=O)[nH]c5=O)O[C@@H]4COP(N)(=O)O[C@H]4C[C@H](n5cnc6c(=O)[nH]c(N)nc65)O[C@@H]4COP(N)(=O)O[C@H]4C[C@H](n5cnc6c(=O)[nH]c(N)nc65)O[C@@H]4COC(=O)CCCC[C@@H]4SC[C@@H]5NC(=O)N[C@@H]54)O[C@H]3n3cnc4c(=O)[nH]c(N)nc43)O[C@H](CO)n3ccc(=O)[nH]c3=O)O[C@H](CO)n3ccc(=O)[nH]c3=O)O2)c(=O)[nH]c1=O (stereo not given in full)	28.7 s	9.7 s
50.1 °C	1300 nM	Cc1cn([C@H]2C[C@H](OP(N)(=O)OC[C@@H]3C[C@@H](OP(N)(=O)OC[C@H]4O[C@@H](n5cnc6c(=O)[nH]c(N)nc65)C[C@@H]4OP(N)(=O)OC[C@H](COP(N)(=O)OC[C@H]4O[C@@H](n5cnc6c(=O)[nH]c(N)nc65)C[C@@H]4OP(N)(=O)OC[C@H]4O[C@@H](n5cc(C)c(=O)[nH]c5=O)C[C@@H]4OP(N)(=O)OC[C@H]4O[C@@H](n5cnc6c(=O)[nH]c(N)nc65)C[C@@H]4OP(N)(=O)OC[C@H]4O[C@@H](n5cnc6c(=O)[nH]c(N)nc65)C[C@@H]4OP(N)(=O)OC[C@H]4O[C@@H](n5cc(C)c(=O)[nH]c5=O)C[C@@H]4OP(N)(=O)OC[C@H]4O[C@@H](n5cc(C)c(=O)[nH]c5=O)C[C@@H]4OP(N)(=O)OC[C@H]4O[C@@H](n5cnc6c(=O)[nH]c(N)nc65)C[C@@H]4OP(N)(=O)OC[C@H]4O[C@@H](n5cnc6c(=O)[nH]c(N)nc65)C[C@@H]4O)O[C@H](CO)n4ccc(=O)[nH]c4=O)[C@H](n4cnc5c(=O)[nH]c(N)nc54)O3)[C@@H](COP(N)(=O)OC[C@@H](COP(N)(=O)O[C@H]3C[C@H](n4cnc5c(=O)[nH]c(N)nc54)O[C@@H]3COP(N)(=O)O[C@H]3C[C@H](n4cnc5c(=O)[nH]c(N)nc54)O[C@@H]3COC(=O)CCCC[C@@H]3SC[C@@H]4NC(=O)N[C@@H]43)O[C@H](CO)n3ccc(=O)[nH]c3=O)O2)c(=O)[nH]c1=O (stereo not given in full)	31.2 s	12.2 s

More lines, now with the values behind:

SMILES	Tm [1]	Kd (Prothrombin)	Time (Plasma [2])	Time (Plasma [3])
Cc1cn([C@H]2C[C@H](OP(N)(=O)OC[C@@H]3C[C@@H](OP(N)(=O)OC[C@H]4O[C@@H](n5cnc6c(=O)[nH]c(N)nc65)C[C@@H]4OP(N)(=O)OC[C@H]4O[C@@H](n5cc(C)c(=O)[nH]c5=O)C[C@@H]4OP(N)(=O)OC[C@H]4O[C@@H](n5cnc6c(=O)[nH]c(N)nc65)C[C@@H]4OP(N)(=O)OC[C@H]4O[C@@H](n5cc(C)c(=O)[nH]c5=O)C[C@@H]4OP(N)(=O)OC[C@H]4O[C@@H](n5cnc6c(=O)[nH]c(N)nc65)C[C@@H]4OP(N)(=O)OC[C@H]4O[C@@H](n5cnc6c(=O)[nH]c(N)nc65)C[C@@H]4OP(N)(=O)OC[C@H]4O[C@@H](n5cc(C)c(=O)[nH]c5=O)C[C@@H]4OP(N)(=O)OC[C@H]4O[C@@H](n5cc(C)c(=O)[nH]c5=O)C[C@@H]4OP(N)(=O)OC[C@H]4O[C@@H](n5cnc6c(=O)[nH]c(N)nc65)C[C@@H]4OP(N)(=O)OC[C@H]4O[C@@H](n5cnc6c(=O)[nH]c(N)nc65)C[C@@H]4O)[C@H](n4cnc5c(=O)[nH]c(N)nc54)O3)[C@@H](COP(N)(=O)OC[C@@H](COP(N)(=O)O[C@H]3C[C@H](n4cnc5c(=O)[nH]c(N)nc54)O[C@@H]3COP(N)(=O)O[C@H]3C[C@H](n4cnc5c(=O)[nH]c(N)nc54)O[C@@H]3COC(=O)CCCC[C@@H]3SC[C@@H]4NC(=O)N[C@@H]43)O[C@H](CN3CCNCC3)n3ccc(=O)[nH]c3=O)O2)c(=O)[nH]c1=O (stereo not given in full)	45.4 °C	1600 nM	21.3 s	2.3 s
Cc1cn([C@H]2C[C@H](OP(N)(=O)OC[C@H]3O[C@@H](n4cnc5c(=O)[nH]c(N)nc54)C[C@@H]3OP(N)(=O)OC[C@H]3O[C@@H](n4cnc5c(=O)[nH]c(N)nc54)C[C@@H]3O)[C@@H](COP(N)(=O)O[C@H]3C[C@H](n4cc(C)c(=O)[nH]c4=O)O[C@@H]3COP(N)(=O)O[C@H]3C[C@H](n4cnc5c(=O)[nH]c(N)nc54)O[C@@H]3COP(N)(=O)O[C@H]3C[C@H](n4cnc5c(=O)[nH]c(N)nc54)O[C@@H]3COP(N)(=O)O[C@H]3C[C@H](n4cc(C)c(=O)[nH]c4=O)O[C@@H]3COP(N)(=O)O[C@H]3C[C@H](n4cnc5c(=O)[nH]c(N)nc54)O[C@@H]3COP(N)(=O)OC[C@@H](COP(N)(=O)O[C@H]3C[C@H](n4cnc5c(=O)[nH]c(N)nc54)O[C@@H]3COP(N)(=O)O[C@@H]3C[C@@H](COP(N)(=O)O[C@H]4C[C@H](n5cc(C)c(=O)[nH]c5=O)O[C@@H]4COP(N)(=O)O[C@H]4C[C@H](n5c(C)cc(=O)[nH]c5=O)O[C@@H]4COP(N)(=O)O[C@H]4C[C@H](n5cnc6c(=O)[nH]c(N)nc65)O[C@@H]4COP(N)(=O)O[C@H]4C[C@H](n5cnc6c(=O)[nH]c(N)nc65)O[C@@H]4COC(=O)CCCC[C@@H]4SC[C@@H]5NC(=O)N[C@@H]54)O[C@H]3n3cnc4c(=O)[nH]c(N)nc43)O[C@H](CN3CCNCC3)n3ccc(=O)[nH]c3=O)O2)c(=O)[nH]c1=O (stereo not given in full)	45.2 °C	52.6 nM	31.2 s	12.2 s
Cc1cn([C@H]2C[C@H](OP(N)(=O)OC[C@H]3O[C@@H](n4cnc5c(=O)[nH]c(N)nc54)C[C@@H]3OP(N)(=O)OC[C@H]3O[C@@H](n4cnc5c(=O)[nH]c(N)nc54)C[C@@H]3O)[C@@H](COP(N)(=O)O[C@H]3C[C@H](n4cc(C)c(=O)[nH]c4=O)O[C@@H]3COP(N)(=O)O[C@H]3C[C@H](n4cnc5c(=O)[nH]c(N)nc54)O[C@@H]3COP(N)(=O)O[C@H]3C[C@H](n4cnc5c(=O)[nH]c(N)nc54)O[C@@H]3COP(N)(=O)OC[C@@H](COP(N)(=O)OC[C@@H](COP(N)(=O)OC[C@@H](COP(N)(=O)O[C@H]3C[C@H](n4cnc5c(=O)[nH]c(N)nc54)O[C@@H]3COP(N)(=O)O[C@@H]3C[C@@H](COP(N)(=O)O[C@H]4C[C@H](n5cc(C)c(=O)[nH]c5=O)O[C@@H]4COP(N)(=O)O[C@H]4C[C@H](n5c(C)cc(=O)[nH]c5=O)O[C@@H]4COP(N)(=O)O[C@H]4C[C@H](n5cnc6c(=O)[nH]c(N)nc65)O[C@@H]4COP(N)(=O)O[C@H]4C[C@H](n5cnc6c(=O)[nH]c(N)nc65)O[C@@H]4COC(=O)CCCC[C@@H]4SC[C@@H]5NC(=O)N[C@@H]54)O[C@H]3n3cnc4c(=O)[nH]c(N)nc43)O[C@H](CO)n3ccc(=O)[nH]c3=O)O[C@H](CO)n3cnc4c(=O)[nH]c(N)nc43)O[C@H](CO)n3ccc(=O)[nH]c3=O)O2)c(=O)[nH]c1=O (stereo not given in full)	27 °C	1500 nM	20.5 s	1.5 s
